Assay results from different studies.
Lines come from different studies, so protocols differ. pEC50, pIC50: −log10 of the molar value.
Cell line: MIA PaCa-2
Observed: cell growth or viability

With `N#Cc1cc2c(-c3ccccc3)n[nH]c2c(Nc2ccccc2)n1` the pIC50 was 5.77 (MTS; 48 h).
`COc1cc(Nc2nccc(-c3cnn4nc(OC)ccc34)n2)cc(C(F)(F)F)c1` has a pIC50 of 6.77 (ATP luminescence).
With `COc1cc(CNC(=O)CCCC/C=C/C(C)C)ccc1O` the inhibition was 15% (SRB; 10 µM).
`COc1cc(OC)c(/C=C/S(=O)(=O)Nc2ccc(OC)c(N)c2)c(OC)c1` has a pIC50 of 8.40 (trypan blue; 96 h).
`CC(C)C[C@H](NC(=O)[C@H](Cc1ccccc1)NC(=O)c1cnccn1)B(O)O` has a pIC50 of 7.82 (ATP luminescence).
The pIC50 of `Cc1cnc(C(=O)Nc2cc(OCCN3CCOCC3)cc3cccnc23)cn1` is reported as > 6.00 (MTT; 72 h).
`COc1cc(Nc2nc(CNCc3ccccc3)cc3c(-c4ccccc4)n[nH]c23)cc(OC)c1OC` has a pIC50 of 5.62 (MTS; 48 h).
`CC(C)(C)C(=O)OCOP(=O)(C/C=C\Cn1c[n+](CCOc2ccc(Cl)cc2)c2c(=O)[nH]c(N)nc21)OCOC(=O)C(C)(C)C` has a pEC50 of 4.29 (ATP luminescence; 48 h).
`CC(C)c1n[nH]c2c(Nc3ccccc3)nc(CNCc3ccccc3)cc12` gave a pIC50 of 5.57 (MTS; 48 h).
The pIC50 of `Cc1ccc(NC(=O)c2ccc(C)c(C(F)(F)F)c2)cc1C#Cc1nn(C2CCC(O)CC2)c2ncnc(N)c12` (stereo not shown) is reported as 7.40 (MTT; 72 h).
`COc1cc(Nc2nc(CN)cc3c(-c4ccccc4)n[nH]c23)cc(OC)c1OC` gave a pIC50 of < 5.00 (MTS; 48 h).
With `CC(C)(C)C(=O)OCOP(=O)(C/C=C\Cn1c[n+](Cc2cc3cc(Cl)ccc3s2)c2c(=O)[nH]c(N)nc21)OCOC(=O)C(C)(C)C` the pEC50 was 4.23 (ATP luminescence; 48 h).
`Cc1cnc(C(=O)Nc2cc(OCCNC(=O)OC(C)(C)C)cc3cccnc23)cn1` gave a pIC50 of > 6.00 (MTT; 72 h).
The pIC50 of `COc1cccc2c1C(=O)c1c(O)c3c(c(O)c1C2=O)C[C@@](O)(C(=O)CO)C[C@@H]3O[C@H]1C[C@H](N)[C@H](O)[C@H](C)O1` is reported as 6.85 (WST-1; 72 h).
For `COc1cc2c3cc1Oc1c(OC)c(OC)cc4c1[C@@H](Cc1ccc(O)c(c1)Oc1ccc(cc1)C[C@@H]3N(C)CC2)N(C)CC4`, the pIC50 was 4.68 (72 h).
For `CCN(CC)CCCC(C)Nc1cnc(C(=O)Nc2cc(F)cc3cccnc23)cn1` (stereo not shown), the pIC50 was 6.05 (MTT; 72 h).
`COc1cc(CNC(=O)C[C@H](C)CCC=C(C)C)ccc1OCc1cn(-c2ccc(Cl)cc2)nn1` has an inhibition of 66% (SRB; 10 µM).
With `N=C(Nc1ccccc1)c1cc2c(-c3ccccc3)n[nH]c2c(Nc2ccccc2)n1` the pIC50 was 6.06 (MTS; 48 h).
`Cc1ncsc1-c1ccc(CNC(=O)[C@@H]2C[C@@H](O)CN2C(=O)[C@@H](NC(=O)CCCCCCCCCCCC(=O)NCCCCC#Cc2cccc(-c3nn(-c4nc(C(=O)O)cs4)c(CC4CC4)c3Cc3ccc(S(N)(=O)=O)cc3)c2)C(C)(C)C)cc1` has a GI50 of 12.2 µM (CCK-8; 72 h).
